Laboratory results: ChEMBL document CHEMBL3232927 (J Med Chem, 2014)

Experiments:
[1] = Retention time of the compound up to by LC/MS analysis; assay type: physicochemical
Procedure, shortened: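 Reversed-phase LC/MS on a C18 (ODS) column, 5 μm, 4.6 × 150 mm, flow 1 mL/min. Gradient from 56/44 to 98/2 methanol/water containing 15 mM NH4OAc over 15 min, then a final hold.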

MDA-MB-231 = test: Cytotoxicity against human MDA-MB-231 cells after 72 hrs by MTT assay; assay type: functional, cell-based; settings: MDA-MB-231, 72 h
Procedure, shortened: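 MDA-MB-231 cells grown in MEM with 10% FBS and 1% pen/strep at 37 °C, seeded at 8000 cells/well in MEM with 5% FBS. 10 mM DMSO stocks were serially diluted in MEM/5% FBS: 1–10 000 nM for PTX-silicates, 0.1–1000 for DTX-silicates. Exposure 72 h, then MTT added and absorbance at 490 nm read at 60 min. IC50 from nonlinear regression of log concentration vs response; median of the IC50 distribution within the 95% confidence interval.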

[2] = Half life of the compound at C7 position in acetone-d6/D2O/CF3CO2H at 0.01 M by NMR spectroscopy analysis; assay type: physicochemical
Procedure, shortened: (§1)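 Silicates dissolved in acetone/water 10:1 (v/v) containing 1% TFA (measured pH 1.2) at ambient temperature. Silicate ester cleavage followed over time by NMR spectroscopy.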

[3] = Half life of the compound at C2 position in acetone-d6/D2O/CF3CO2H at 0.01 M by NMR spectroscopy analysis; assay type: physicochemical; procedure, shortened: as §1

Row | Retention_time [1] [min] | t1/2 [2] [h] | t1/2 [3] [h] | Structure (SMILES) | IC50 (MDA-MB-231) [nM]
1 | 24.6 | 2.5 | – | CCCCCCCCO[Si](OCCCCCCCC)(OCCCCCCCC)O[C@H]1C[C@H]2OC[C@@]2(OC(C)=O)[C@H]2[C@H](OC(=O)c3ccccc3)[C@]3(O)C[C@H](OC(=O)[C@H](O)[C@@H](NC(=O)c4ccccc4)c4ccccc4)C(C)=C([C@@H](OC(C)=O)C(=O)[C@]12C)C3(C)C | 290
2 | 16.4 | – | 226.67 | CCO[Si](O[C@@H](C(=O)O[C@H]1C[C@@]2(O)[C@@H](OC(=O)c3ccccc3)[C@@H]3[C@]4(OC(C)=O)CO[C@@H]4C[C@H](O)[C@@]3(C)C(=O)[C@H](O)C(=C1C)C2(C)C)[C@@H](NC(=O)OC(C)(C)C)c1ccccc1)(OC(C)(C)C)OC(C)(C)C | 430
3 | 15.9 | – | 4.33 | CC(=O)O[C@@]12CO[C@@H]1C[C@H](O)[C@@]1(C)C(=O)[C@H](O)C3=C(C)[C@@H](OC(=O)[C@H](O[Si](OC(C)C)(OC(C)C)OC(C)C)[C@@H](NC(=O)OC(C)(C)C)c4ccccc4)C[C@@](O)([C@@H](OC(=O)c4ccccc4)[C@H]21)C3(C)C | 0.2
4 | 15.4 | – | 2 | CC(=O)O[C@H]1C(=O)[C@@]2(C)[C@H]([C@H](OC(=O)c3ccccc3)[C@]3(O)C[C@H](OC(=O)[C@H](O[Si](OC(C)C)(OC(C)C)OC(C)C)[C@@H](NC(=O)c4ccccc4)c4ccccc4)C(C)=C1C3(C)C)[C@]1(OC(C)=O)CO[C@@H]1C[C@@H]2O | 4.2
5 | 24.5 | – | 1150 | CC(=O)O[C@H]1C(=O)[C@@]2(C)[C@H]([C@H](OC(=O)c3ccccc3)[C@]3(O)C[C@H](OC(=O)[C@H](O[Si](OC4CC(C)CCC4C(C)C)(OC4CC(C)CCC4C(C)C)OC4CC(C)CCC4C(C)C)[C@@H](NC(=O)c4ccccc4)c4ccccc4)C(C)=C1C3(C)C)[C@]1(OC(C)=O)CO[C@@H]1C[C@@H]2O (stereo partly specified) | 590
6 | 18.9 | 25 | 2.17 | CC(=O)O[C@H]1C(=O)[C@]2(C)[C@@H](O[Si](OC(C)C)(OC(C)C)OC(C)C)C[C@H]3OC[C@@]3(OC(C)=O)[C@H]2[C@H](OC(=O)c2ccccc2)[C@]2(O)C[C@H](OC(=O)[C@H](O[Si](OC(C)C)(OC(C)C)OC(C)C)[C@@H](NC(=O)c3ccccc3)c3ccccc3)C(C)=C1C2(C)C | 1600
7 | – | 3.33 | 0.3 | CCCCCCCCO[Si](OCCCCCCCC)(OCCCCCCCC)O[C@H]1C[C@H]2OC[C@@]2(OC(C)=O)[C@H]2[C@H](OC(=O)c3ccccc3)[C@]3(O)C[C@H](OC(=O)[C@H](O[Si](OCCCCCCCC)(OCCCCCCCC)OCCCCCCCC)[C@@H](NC(=O)c4ccccc4)c4ccccc4)C(C)=C([C@@H](OC(C)=O)C(=O)[C@]12C)C3(C)C | 280
8 | 13.8 | – | 0.0617 | CCO[Si](OCC)(OCC)O[C@@H](C(=O)O[C@H]1C[C@@]2(O)[C@@H](OC(=O)c3ccccc3)[C@@H]3[C@]4(OC(C)=O)CO[C@@H]4C[C@H](O)[C@@]3(C)C(=O)[C@H](OC(C)=O)C(=C1C)C2(C)C)[C@@H](NC(=O)c1ccccc1)c1ccccc1 | 8.3
9 | 16.1 | – | 200 | CCO[Si](O[C@@H](C(=O)O[C@H]1C[C@@]2(O)[C@@H](OC(=O)c3ccccc3)[C@@H]3[C@]4(OC(C)=O)CO[C@@H]4C[C@H](O)[C@@]3(C)C(=O)[C@H](OC(C)=O)C(=C1C)C2(C)C)[C@@H](NC(=O)c1ccccc1)c1ccccc1)(OC(C)(C)C)OC(C)(C)C | 260
10 | 14.1 | – | 0.183 | CCO[Si](OCC)(OCC)O[C@@H](C(=O)O[C@H]1C[C@@]2(O)[C@@H](OC(=O)c3ccccc3)[C@@H]3[C@]4(OC(C)=O)CO[C@@H]4C[C@H](O)[C@@]3(C)C(=O)[C@H](O)C(=C1C)C2(C)C)[C@@H](NC(=O)OC(C)(C)C)c1ccccc1 | 2.5
11 | 16.4 | 28.33 | – | CC(=O)O[C@H]1C(=O)[C@]2(C)[C@@H](O[Si](OC(C)C)(OC(C)C)OC(C)C)C[C@H]3OC[C@@]3(OC(C)=O)[C@H]2[C@H](OC(=O)c2ccccc2)[C@]2(O)C[C@H](OC(=O)[C@H](O)[C@@H](NC(=O)c3ccccc3)c3ccccc3)C(C)=C1C2(C)C | 260
12 | – | – | 0.583 | CC(=O)O[C@H]1C(=O)[C@@]2(C)[C@H]([C@H](OC(=O)c3ccccc3)[C@]3(O)C[C@H](OC(=O)[C@H](O[Si](OC(C)=O)(OC(C)(C)C)OC(C)(C)C)[C@@H](NC(=O)c4ccccc4)c4ccccc4)C(C)=C1C3(C)C)[C@]1(OC(C)=O)CO[C@@H]1C[C@@H]2O | –
13 | 22.1 | – | 0.2 | CCCCCCCCO[Si](OCCCCCCCC)(OCCCCCCCC)O[C@@H](C(=O)O[C@H]1C[C@@]2(O)[C@@H](OC(=O)c3ccccc3)[C@@H]3[C@]4(OC(C)=O)CO[C@@H]4C[C@H](O)[C@@]3(C)C(=O)[C@H](OC(C)=O)C(=C1C)C2(C)C)[C@@H](NC(=O)c1ccccc1)c1ccccc1 | 7
14 | 16.6 | 0.55 | 0.0767 | CCO[Si](OCC)(OCC)O[C@H]1C[C@H]2OC[C@@]2(OC(C)=O)[C@H]2[C@H](OC(=O)c3ccccc3)[C@]3(O)C[C@H](OC(=O)[C@H](O[Si](OCC)(OCC)OCC)[C@@H](NC(=O)c4ccccc4)c4ccccc4)C(C)=C([C@@H](OC(C)=O)C(=O)[C@]12C)C3(C)C | 12
15 | 10.5 | – | – | CC(=O)O[C@H]1C(=O)[C@@]2(C)[C@H]([C@H](OC(=O)c3ccccc3)[C@]3(O)C[C@H](OC(=O)[C@H](O)[C@@H](NC(=O)c4ccccc4)c4ccccc4)C(C)=C1C3(C)C)[C@]1(OC(C)=O)CO[C@@H]1C[C@@H]2O [PACLITAXEL] | 5.6
16 | 14.6 | 0.5 | – | CCO[Si](OCC)(OCC)O[C@H]1C[C@H]2OC[C@@]2(OC(C)=O)[C@H]2[C@H](OC(=O)c3ccccc3)[C@]3(O)C[C@H](OC(=O)[C@H](O)[C@@H](NC(=O)c4ccccc4)c4ccccc4)C(C)=C([C@@H](OC(C)=O)C(=O)[C@]12C)C3(C)C | 18
17 | 10.9 | – | – | CC(=O)O[C@@]12CO[C@@H]1C[C@H](O)[C@@]1(C)C(=O)[C@H](O)C3=C(C)[C@@H](OC(=O)[C@H](O)[C@@H](NC(=O)OC(C)(C)C)c4ccccc4)C[C@@](O)([C@@H](OC(=O)c4ccccc4)[C@H]21)C3(C)C.O.O.O [DOCETAXEL] | 1

Row | Structure (SMILES) | Retention_time [1] [min] | t1/2 [2] [h] | t1/2 [3] [h] | IC50 (MDA-MB-231) [nM]
18 | CC[Si](CC)(CC)O[C@@H](C(=O)O[C@H]1C[C@@]2(O)[C@@H](OC(=O)c3ccccc3)[C@@H]3[C@]4(OC(C)=O)CO[C@@H]4C[C@H](O)[C@@]3(C)C(=O)[C@H](OC(C)=O)C(=C1C)C2(C)C)[C@@H](NC(=O)c1ccccc1)c1ccccc1 | 15.4 | – | – | 220
